Laboratory results from ChEMBL document CHEMBL1944546, “Structure-activity relationships of novel alkylides: 3-O-arylalkyl clarithromycin derivatives with improved antibacterial activities” (2012).
Values after ≈ are worked out from the molar mass of the structure shown.

Experiments:
Staphylococcus aureus [1] = assay: Antibacterial activity against erythromycin-susceptible Staphylococcus aureus ATCC 29213 by broth microdilution method; format: functional
In short: (§1)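 MIC read by broth microdilution following CLSI (2010) guidance. The clinical isolates were identified by 16S rDNA sequencing and labelled by genotype and phenotype. S. aureus ATCC 29213 and S. pneumoniae ATCC 49619 were the control strains. Azithromycin, clarithromycin and 3-OH-clarithromycin were run as reference compounds.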

[2] = test system: Staphylococcus haemolyticus; assay: Antibacterial activity against methicillin-resistant, coagulase-negative, constitutive MLS-resistant Staphylococcus haemolyticus PU 19 by broth microdilution method; format: functional
In short: (§2)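 MIC by broth microdilution following CLSI (2010) recommendations, using clinical isolates identified by 16S rDNA sequencing and labelled by genotype and phenotype. S. aureus ATCC 29213 and S. pneumoniae ATCC 49619 were run as control strains, and azithromycin, clarithromycin and 3-OH-clarithromycin were tested as reference agents.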

Streptococcus pneumoniae [3] = assay: Antibacterial activity against penicillin-, constitutive MLS-resistant Streptococcus pneumoniae PU 11 by broth microdilution method; format: functional; in short: as §2
Staphylococcus aureus [4] = assay: Antibacterial activity against methicillin-, inducible MLS-resistant Staphylococcus aureus PU 32 by broth microdilution method
Streptococcus pneumoniae [5] = assay: Antibacterial activity against erythromycin-susceptible Streptococcus pneumoniae ATCC 49619 by broth microdilution method; format: functional; in short: as §1
Streptococcus pneumoniae [6] = assay: Antibacterial activity against efflux,penicillin-susceptible Streptococcus pneumoniae PU 09 by broth microdilution method; format: functional; in short: as §1
Streptococcus pneumoniae [7] = assay: Antibacterial activity against penicillin-susceptible, constitutive MLS-resistant Streptococcus pneumoniae PU 27 by broth microdilution method; format: functional; in short: as §2
[8] = test system: Staphylococcus epidermidis; assay: Antibacterial activity against methicillin-susceptible, inducible MLS-resistant Staphylococcus epidermidis E1 by broth microdilution method; format: functional; in short: as §2
[9] = test system: Staphylococcus epidermidis; assay: Antibacterial activity against methicillin-resistant, constitutive MLS-resistant Staphylococcus epidermidis E2 by broth microdilution method; format: functional; in short: as §2
Staphylococcus aureus [10] = assay: Antibacterial activity against methicillin-susceptible, inducible MLS-resistant Staphylococcus aureus PU 64 by broth microdilution method; format: functional; in short: as §2
Staphylococcus aureus [11] = assay: Antibacterial activity against methicillin-, constitutive MLS-resistant […] by broth microdilution method; format: functional; in short: as §2
Streptococcus pyogenes [12] = assay: Antibacterial activity against erythromycin-susceptible Streptococcus pyogenes A 3 by broth microdilution method; format: functional; in short: as §1
[13] = test system: Streptococcus dysgalactiae; assay: Antibacterial activity against efflux, erythromycin-resistant Streptococcus dysgalactiae A 1 by broth microdilution method; format: functional; in short: as §2
Streptococcus pyogenes [14] = assay: Antibacterial activity against constitutive MLS-resistant Streptococcus pyogenes A 2 by broth microdilution method; format: functional; in short: as §2
Staphylococcus hominis = assay: Antibacterial activity against methicillin-resistant, coagulase-negative, inducible MLS-resistant Staphylococcus hominis E3 by broth microdilution method; format: functional; in short: as §2

Row | SMILES | MIC (Staphylococcus aureus [1]) [µg/mL] | MIC [2] [µg/mL] | MIC (Streptococcus pneumoniae [3]) [µg/mL] | MIC (Staphylococcus aureus [4]) [µg/mL] | MIC (Streptococcus pneumoniae [5]) [µg/mL] | MIC (Streptococcus pneumoniae [6]) [µg/mL] | MIC (Streptococcus pneumoniae [7]) [µg/mL] | MIC [8] [µg/mL] | MIC [9] [µg/mL] | MIC (Staphylococcus aureus [10]) [µg/mL] | MIC (Staphylococcus aureus [11]) [µg/mL] | MIC (Streptococcus pyogenes [12]) [µg/mL] | MIC [13] [µg/mL] | MIC (Streptococcus pyogenes [14]) [µg/mL] | MIC (Staphylococcus hominis) [µg/mL]
1 | CC[C@H]1OC(=O)[C@H](C)[C@@H](O/C=C\Cc2cncnc2)[C@H](C)[C@@H](O[C@@H]2O[C@H](C)C[C@H](N(C)C)[C@H]2O)[C@](C)(OC)C[C@@H](C)/C(=N\OCc2ccccc2Cl)[C@H](C)[C@H]2OC(=O)O[C@@]21C | 8 (≈ 9.16 µM) | 64 (≈ 73.3 µM) | 32 (≈ 36.6 µM) | 32 (≈ 36.6 µM) | 0.25 (≈ 0.286 µM) | – | – | – | – | – | – | – | – | – | –
2 | CC[C@H]1OC(=O)[C@H](C)[C@@H](O/C=C\Cc2cncnc2)[C@H](C)[C@@H](O[C@@H]2O[C@H](C)C[C@H](N(C)C)[C@H]2O)[C@](C)(OC)C[C@@H](C)/C(=N\OCc2ccccc2)[C@H](C)[C@@H](O)[C@]1(C)O | 32 (≈ 39.4 µM) | > 256 | 64 (≈ 78.7 µM) | 4 (≈ 4.92 µM) | 2 (≈ 2.46 µM) | 2 (≈ 2.46 µM) | 32 (≈ 39.4 µM) | – | – | – | – | – | – | – | –
3 | CC[C@H]1OC(=O)[C@H](C)[C@@H](OC/C=C/c2cccnc2)[C@H](C)[C@@H](O[C@@H]2O[C@H](C)C[C@H](N(C)C)[C@H]2O)[C@](C)(OC)C[C@@H](C)/C(=N\OCc2ccccc2Cl)[C@H](C)[C@H]2OC(=O)O[C@@]21C | 32 (≈ 36.7 µM) | 32 (≈ 36.7 µM) | 16 (≈ 18.3 µM) | 32 (≈ 36.7 µM) | 4 (≈ 4.58 µM) | 8 (≈ 9.17 µM) | 16 (≈ 18.3 µM) | – | – | – | – | – | – | – | –
4 | CC[C@H]1OC(=O)[C@H](C)[C@@H](OC/C=C/c2ccc(-n3ccnc3)cc2)[C@H](C)[C@@H](O[C@@H]2O[C@H](C)C[C@H](N(C)C)[C@H]2O)[C@](C)(OC)C[C@@H](C)/C(=N\OCc2ccccc2Cl)[C@H](C)[C@H]2OC(=O)O[C@@]21C | 32 (≈ 34.1 µM) | 32 (≈ 34.1 µM) | 32 (≈ 34.1 µM) | 32 (≈ 34.1 µM) | 16 (≈ 17.1 µM) | 16 (≈ 17.1 µM) | 32 (≈ 34.1 µM) | – | – | – | – | – | – | – | –
5 | CC[C@H]1OC(=O)[C@H](C)[C@@H](OCC#Cc2cncnc2)[C@H](C)[C@@H](O[C@@H]2O[C@H](C)C[C@H](N(C)C)[C@H]2O)[C@](C)(OC)C[C@@H](C)/C(=N\OCc2ccccc2Cl)[C@H](C)[C@H]2OC(=O)O[C@@]21C | 32 (≈ 36.7 µM) | 32 (≈ 36.7 µM) | 32 (≈ 36.7 µM) | 32 (≈ 36.7 µM) | 16 (≈ 18.4 µM) | – | – | – | – | – | – | – | – | – | –
6 | CC[C@H]1OC(=O)[C@H](C)[C@@H](O[C@H]2C[C@@](C)(OC)[C@@H](O)[C@H](C)O2)[C@H](C)[C@@H](O[C@@H]2O[C@H](C)C[C@H](N(C)C)[C@H]2O)[C@](C)(OC)C[C@@H](C)C(=O)[C@H](C)[C@@H](O)[C@]1(C)O [CLARITHROMYCIN] | 0.25 (≈ 0.334 µM) | > 256 | > 256 | 1 (≈ 1.34 µM) | 0.032 (≈ 0.0428 µM) | 4 (≈ 5.35 µM) | 1 (≈ 1.34 µM) | > 256 | > 256 | 2 (≈ 2.67 µM) | > 256 | 0.032 (≈ 0.0428 µM) | 8 (≈ 10.7 µM) | > 256 | > 256
7 | CC[C@H]1OC(=O)[C@H](C)[C@@H](OC/C=C/c2cncnc2)[C@H](C)[C@@H](O[C@@H]2O[C@H](C)C[C@H](N(C)C)[C@H]2O)[C@](C)(OC)C[C@@H](C)/C(=N\OCc2ccccc2Cl)[C@H](C)[C@H]2OC(=O)O[C@@]21C | 64 (≈ 73.3 µM) | 64 (≈ 73.3 µM) | 32 (≈ 36.6 µM) | 64 (≈ 73.3 µM) | 4 (≈ 4.58 µM) | – | – | – | – | – | – | – | – | – | –
8 | CC[C@H]1OC(=O)[C@H](C)[C@@H](OC/C=C/c2cncnc2)[C@H](C)[C@@H](O[C@@H]2O[C@H](C)C[C@H](N(C)C)[C@H]2O)[C@](C)(OC)C[C@@H](C)/C(=N\OCc2ccccc2)[C@H](C)[C@H]2OC(=O)O[C@@]21C | 32 (≈ 38.1 µM) | > 256 | 64 (≈ 76.3 µM) | 32 (≈ 38.1 µM) | 2 (≈ 2.38 µM) | 4 (≈ 4.77 µM) | 64 (≈ 76.3 µM) | – | – | – | – | – | – | – | –
9 | CC[C@H]1OC(=O)[C@H](C)[C@@H](OCC#Cc2cccnc2)[C@H](C)[C@@H](O[C@@H]2O[C@H](C)C[C@H](N(C)C)[C@H]2O)[C@](C)(OC)C[C@@H](C)/C(=N\OCc2ccccc2Cl)[C@H](C)[C@H]2OC(=O)O[C@@]21C | 64 (≈ 73.5 µM) | 64 (≈ 73.5 µM) | 32 (≈ 36.8 µM) | 64 (≈ 73.5 µM) | 16 (≈ 18.4 µM) | – | – | – | – | – | – | – | – | – | –
10 | CC[C@H]1OC(=O)[C@H](C)[C@@H](O)[C@H](C)[C@@H](O[C@@H]2O[C@H](C)C[C@H](N(C)C)[C@H]2O)[C@](C)(OC)C[C@@H](C)C(=O)[C@H](C)[C@@H](O)[C@]1(C)O | > 256 | > 256 | > 256 | > 256 | 64 (≈ 109 µM) | 128 (≈ 217 µM) | 128 (≈ 217 µM) | – | – | – | – | – | – | – | –
